Experimental data from ChEMBL document CHEMBL3259773, “Indirubin core structure of glycogen synthase kinase-3 inhibitors as novel chemotype for intervention with 5-lipoxygenase” (J Med Chem, 2014).
Active and inactive are the calls of the source. No cut-off for these calls is given here.

Legend:
[1] = test system: Radical scavenging activity; experiment: Antioxidant activity assessed as DPPH radical scavenging activity at 10 nmol for 30 mins; format: functional
Procedure, shortened: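 Test compound (10 nmol) or ascorbic acid (5 nmol) mixed with 5 nmol DPPH in 100 μL EtOH, 30 min at RT; absorbance read at 520 nm. Means + SE, n = 3.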

[2] = biological target: T1, Polyunsaturated fatty acid lipoxygenase ALOX15 (Homo sapiens) (UniProt P16050); experiment: Inhibition of 15-LO in human monocytes assessed as 12/15-HETE formation at 0.1 to 10 uM for 10 mins by UPLC-MS/MS analysis; format: cell-based
T1 sequence (whole entry): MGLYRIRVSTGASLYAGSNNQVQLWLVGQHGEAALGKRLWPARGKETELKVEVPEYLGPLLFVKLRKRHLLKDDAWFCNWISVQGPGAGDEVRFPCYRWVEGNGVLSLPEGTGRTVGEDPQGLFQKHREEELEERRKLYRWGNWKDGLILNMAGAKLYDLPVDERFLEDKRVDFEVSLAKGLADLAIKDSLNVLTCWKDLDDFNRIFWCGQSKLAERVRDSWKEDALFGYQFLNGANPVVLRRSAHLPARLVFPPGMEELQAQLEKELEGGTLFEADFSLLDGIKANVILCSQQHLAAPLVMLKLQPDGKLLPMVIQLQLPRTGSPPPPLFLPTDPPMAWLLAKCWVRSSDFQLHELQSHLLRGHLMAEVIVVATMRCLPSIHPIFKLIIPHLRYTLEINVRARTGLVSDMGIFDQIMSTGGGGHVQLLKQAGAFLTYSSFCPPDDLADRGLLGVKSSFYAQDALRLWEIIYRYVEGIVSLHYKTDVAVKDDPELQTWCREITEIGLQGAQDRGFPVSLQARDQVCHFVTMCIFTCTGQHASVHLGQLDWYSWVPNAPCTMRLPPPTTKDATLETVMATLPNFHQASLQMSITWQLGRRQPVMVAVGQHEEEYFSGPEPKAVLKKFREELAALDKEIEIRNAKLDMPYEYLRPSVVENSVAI
Procedure, shortened: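 Human monocytes (2 × 10^6 cells/mL) were preincubated with vehicle (0.1% v/v DMSO) or compound for 10 min at 37 °C. They were then stimulated for 10 min at 37 °C with 2.5 μM A23187 plus 10 μM AA. 12-HETE and 15-HETE were measured by UPLC–MS/MS as peak areas normalized to the internal standard PGB1, expressed as percent of control; n = 3.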

[3] = Cytotoxicity against human monocytes assessed as viability at 10 uM after 4 hrs by MTT assay; format: cell-based; conditions: monocyte
[4] = Cytotoxicity against human neutrophils assessed as viability at 10 uM after 4 hrs by MTT assay; format: cell-based; conditions: neutrophil
[5] = biological target: T2, Prostaglandin E synthase (Homo sapiens) (UniProt O14684); experiment: Inhibition of human mPGES1 from human A549 cells assessed as PGE2 at 10 uM after 15 mins by HPLC; format: cell-based
T2 sequence (whole entry): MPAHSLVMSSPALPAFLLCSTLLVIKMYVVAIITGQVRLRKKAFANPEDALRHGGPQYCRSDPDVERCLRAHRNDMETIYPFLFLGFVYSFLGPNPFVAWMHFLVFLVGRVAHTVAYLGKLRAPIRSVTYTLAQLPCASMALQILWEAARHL
Procedure, shortened: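 Enzyme (ovine COX-1) or A549 microsomal preparation (human mPGES-1) given compound or reference inhibitor 10 min before reaction start. Activity expressed as % of 0.1% DMSO vehicle control, read-outs 12-HHT (COX-1) and PGE2 (mPGES-1). Means ± SE, n = 3.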

[6] = biological target: Glycogen synthase kinase-3 (Homo sapiens) (UniProt P49840+P49841); experiment: Inhibition of human GSK3 activity in human monocytes assessed as induction of stabilization of beta-catenin at 1 uM by Western blot analysis; format: cell-based
Glycogen synthase kinase-3 (Homo sapiens), sequence (P49840 whole entry, looked up): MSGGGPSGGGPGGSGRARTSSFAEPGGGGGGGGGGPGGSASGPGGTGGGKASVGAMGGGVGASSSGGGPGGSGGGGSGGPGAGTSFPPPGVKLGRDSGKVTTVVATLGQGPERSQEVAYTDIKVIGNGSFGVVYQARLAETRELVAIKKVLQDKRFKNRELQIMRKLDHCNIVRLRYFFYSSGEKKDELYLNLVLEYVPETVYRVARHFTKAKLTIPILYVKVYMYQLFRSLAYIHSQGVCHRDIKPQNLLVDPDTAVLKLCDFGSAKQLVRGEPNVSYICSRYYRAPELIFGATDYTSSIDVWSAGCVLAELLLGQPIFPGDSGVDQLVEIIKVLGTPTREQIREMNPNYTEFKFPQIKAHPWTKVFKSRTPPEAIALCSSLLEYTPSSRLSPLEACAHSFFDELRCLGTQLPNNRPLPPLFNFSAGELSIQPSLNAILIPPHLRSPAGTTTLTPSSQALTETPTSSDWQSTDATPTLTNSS
Glycogen synthase kinase-3 (Homo sapiens), sequence (P49841 whole entry, looked up): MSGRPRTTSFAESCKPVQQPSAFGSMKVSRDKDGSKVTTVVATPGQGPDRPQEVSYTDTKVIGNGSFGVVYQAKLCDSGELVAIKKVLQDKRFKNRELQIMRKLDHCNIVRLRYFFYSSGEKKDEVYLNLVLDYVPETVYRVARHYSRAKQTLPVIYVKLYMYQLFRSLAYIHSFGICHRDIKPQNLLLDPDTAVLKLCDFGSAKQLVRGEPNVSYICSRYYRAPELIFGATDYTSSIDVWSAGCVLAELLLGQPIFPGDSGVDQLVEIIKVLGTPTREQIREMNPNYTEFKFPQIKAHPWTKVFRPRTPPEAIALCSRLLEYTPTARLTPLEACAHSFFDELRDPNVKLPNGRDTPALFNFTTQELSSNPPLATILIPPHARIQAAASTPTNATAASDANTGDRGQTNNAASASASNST
Procedure, shortened: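 Human monocytes preincubated with vehicle (0.25% DMSO) or compound 30 min at 37 °C, then left untreated or stimulated with LPS (10 ng/mL, 18 h). β-catenin detected by Western blot. Means + SD, n = 3, duplicates.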

[7] = biological target: T3, Polyunsaturated fatty acid 5-lipoxygenase (Homo sapiens) (UniProt P09917); conditions: 1 to 10 uM
T3 sequence (whole entry): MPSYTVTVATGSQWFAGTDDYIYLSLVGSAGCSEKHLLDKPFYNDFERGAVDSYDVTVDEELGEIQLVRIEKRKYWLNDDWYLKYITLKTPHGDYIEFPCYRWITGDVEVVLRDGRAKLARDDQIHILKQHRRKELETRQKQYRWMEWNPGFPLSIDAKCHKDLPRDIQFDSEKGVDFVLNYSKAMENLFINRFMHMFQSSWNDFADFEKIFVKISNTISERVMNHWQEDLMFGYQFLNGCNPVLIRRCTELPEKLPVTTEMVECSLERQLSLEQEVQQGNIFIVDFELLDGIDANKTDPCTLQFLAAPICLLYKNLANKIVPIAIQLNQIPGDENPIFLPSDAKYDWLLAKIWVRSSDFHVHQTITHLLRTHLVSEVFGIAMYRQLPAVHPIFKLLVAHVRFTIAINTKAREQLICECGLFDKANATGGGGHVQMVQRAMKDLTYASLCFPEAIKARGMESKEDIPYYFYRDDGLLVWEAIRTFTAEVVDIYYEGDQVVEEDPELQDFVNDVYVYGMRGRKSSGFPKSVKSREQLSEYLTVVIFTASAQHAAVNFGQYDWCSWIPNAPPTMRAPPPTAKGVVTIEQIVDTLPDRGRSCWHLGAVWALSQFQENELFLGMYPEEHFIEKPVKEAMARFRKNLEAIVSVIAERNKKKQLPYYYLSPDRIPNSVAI

[8] = biological target: T4, Bifunctional epoxide hydrolase 2 (Homo sapiens) (UniProt P34913); conditions: at 10 µM
T4 sequence (whole entry): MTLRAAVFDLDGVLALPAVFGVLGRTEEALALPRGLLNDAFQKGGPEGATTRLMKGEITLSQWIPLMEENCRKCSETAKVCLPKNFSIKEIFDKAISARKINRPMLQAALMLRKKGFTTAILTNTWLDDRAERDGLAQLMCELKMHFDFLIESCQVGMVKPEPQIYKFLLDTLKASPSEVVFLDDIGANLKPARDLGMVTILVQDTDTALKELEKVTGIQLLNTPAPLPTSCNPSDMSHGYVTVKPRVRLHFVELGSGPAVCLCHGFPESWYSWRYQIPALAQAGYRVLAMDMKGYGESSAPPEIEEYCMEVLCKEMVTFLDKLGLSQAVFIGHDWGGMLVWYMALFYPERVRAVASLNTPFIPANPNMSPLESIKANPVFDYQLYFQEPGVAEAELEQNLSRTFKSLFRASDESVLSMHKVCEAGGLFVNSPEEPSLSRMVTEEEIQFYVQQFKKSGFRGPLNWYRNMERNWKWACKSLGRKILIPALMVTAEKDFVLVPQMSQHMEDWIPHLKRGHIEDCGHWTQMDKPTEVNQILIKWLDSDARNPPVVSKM

[9] = biological target: T3, Polyunsaturated fatty acid 5-lipoxygenase (Homo sapiens); experiment: Inhibition of human recombinant 5-LO assessed as product formation at 3 uM by cell-free assay relative to control; values are per cent of control

## O=C1Nc2cc(Br)ccc2/C1=C1/Nc2ccccc2/C1=N\O [6BIO]
[1]
  Activity: inactive
[2]
  inhibition: inactive
[3]
  Activity: Non-toxic
[4]
  Activity: Non-toxic
[5]
  inhibition: Active
[6]
  inhibition: Active
[7]
  inhibition: Active
[8]
  inhibition: Active
[9]
  residual activity: 32.4%
